# Reference: ChEMBL document CHEMBL1155468, “Syntheses and evaluation of anticonvulsant profile and teratogenicity of novel amide derivatives of branched aliphatic carboxylic acids with 4-aminobenzensulfonamide” (J Med Chem, 2010)
# Activity calls are given as the source filed them. No cut-off for these calls is given here.
# Columns and labels:
# [1] = tested on: Mus musculus; assay: Anticonvulsant activity in CF1 albino mouse assessed as inhibition of subcutaneous pentylenetetrazole-induced seizures at 30 mg/kg, ip after 0.5 hrs; type: functional, organism-based; set-up: dose 30 mg/kg
# Summary of the method: (§1)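 Adult male CF no. 1 albino mice (18-25 g) dosed ip with compound suspended in 0.5% methylcellulose (0.01 mL/g). Convulsant: pentylenetetrazol dissolved in 0.9% saline as a 0.85% solution for mice, given subcutaneously.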
# [2] = tested on: Mus musculus; assay: Anticonvulsant activity in CF1 albino mouse assessed as inhibition of subcutaneous pentylenetetrazole-induced seizures at 100 mg/kg, ip after 0.5 hrs; type: functional, organism-based; set-up: dose 100 mg/kg; summary of the method: as §1
# [3] = tested on: Mus musculus; assay: Anticonvulsant activity in CF1 albino mouse assessed as inhibition of subcutaneous pentylenetetrazole-induced seizures at 300 mg/kg, ip after 0.5 hrs; type: functional, organism-based; set-up: dose 300 mg/kg; summary of the method: as §1
# [4] = tested on: Mus musculus; assay: Anticonvulsant activity in CF1 albino mouse assessed as inhibition of subcutaneous pentylenetetrazole-induced seizures at 30 mg/kg, ip after 4 hrs; type: functional, organism-based; set-up: dose 30 mg/kg; summary of the method: as §1
# [5] = tested on: Mus musculus; assay: Anticonvulsant activity in CF1 albino mouse assessed as inhibition of subcutaneous pentylenetetrazole-induced seizures at 100 mg/kg, ip after 4 hrs; type: functional, organism-based; set-up: dose 100 mg/kg; summary of the method: as §1
# [6] = tested on: Mus musculus; assay: Teratogenic effect in SWV mouse assessed as resorptions at 562 mg/kg, ip administered on morning of day 8 of gestation; type: toxicity, organism-based; set-up: dose 562 mg/kg, route intraperitoneal; settings: in vivo
# Summary of the method: (§2)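 SWV inbred mice: two-month-old nulligravid females mated overnight with males and checked for vaginal plugs next morning; gestation onset taken as 10 p.m. the previous night. On gestation day 8.5 each dam got one ip injection, 0.55–2.7 mmol/kg, in 25% aqueous Cremophor EL (vehicle controls dosed alike), 10 μL/g body weight. Litters and implants tallied; resorptions and live fetuses reported as counts with percentages.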
# [7] = tested on: Mus musculus; assay: Teratogenic effect in SWV mouse assessed as resorptions at 340 mg/kg, ip administered on morning of day 8 of gestation; type: toxicity, organism-based; set-up: dose 340 mg/kg, route intraperitoneal; settings: in vivo; summary of the method: as §2
# [8] = tested on: Mus musculus; assay: Teratogenic effect in SWV mouse assessed as resorptions at 172 mg/kg, ip administered on morning of day 8 of gestation; type: toxicity, organism-based; set-up: dose 172 mg/kg, route intraperitoneal; settings: in vivo; summary of the method: as §2
# [9] = tested on: Mus musculus; assay: Teratogenic effect in SWV mouse assessed as fetuses with neural tube deffects at 562 mg/kg, ip administered on morning of day 8 of gestation; type: toxicity, organism-based; set-up: dose 562 mg/kg, route intraperitoneal; settings: in vivo
# Summary of the method: (§3)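 Two-month-old nulligravid SWV females were mated overnight and checked for vaginal plugs the next morning; gestation onset was set at 10 p.m. the previous night. On gestation day 8.5, each dam received a single ip injection (0.55-2.7 mmol/kg range) or vehicle (25% aqueous Cremophor EL) at 10 μL/g body weight. Litters were scored for implants, resorptions, live and dead fetuses, and fetuses with neural tube defects.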
# [10] = tested on: Mus musculus; assay: Teratogenic effect in SWV mouse assessed as fetuses with neural tube deffects at 340 mg/kg, ip administered on morning of day 8 of gestation; type: toxicity, organism-based; set-up: dose 340 mg/kg, route intraperitoneal; settings: in vivo; summary of the method: as §3
# [11] = tested on: Mus musculus; assay: Teratogenic effect in SWV mouse assessed as fetuses with neural tube deffects at 172 mg/kg, ip administered on morning of day 8 of gestation; type: toxicity, organism-based; set-up: dose 172 mg/kg, route intraperitoneal; settings: in vivo; summary of the method: as §3
# [12] = tested on: Mus musculus; assay: Teratogenic effect in SWV mouse assessed as live fetuses at 562 mg/kg, ip administered on morning of day 8 of gestation; type: toxicity, organism-based; set-up: dose 562 mg/kg, route intraperitoneal; settings: in vivo; summary of the method: as §2
# [13] = tested on: Mus musculus; assay: Teratogenic effect in SWV mouse assessed as live fetuses at 340 mg/kg, ip administered on morning of day 8 of gestation; type: toxicity, organism-based; set-up: dose 340 mg/kg, route intraperitoneal; settings: in vivo; summary of the method: as §2
# [14] = tested on: Mus musculus; assay: Teratogenic effect in SWV mouse assessed as live fetuses at 172 mg/kg, ip administered on morning of day 8 of gestation; type: toxicity, organism-based; set-up: dose 172 mg/kg, route intraperitoneal; settings: in vivo; summary of the method: as §3
# [15] = tested on: Mus musculus; assay: Anticonvulsant activity in CF1 albino mouse assessed as inhibition of maximal electroshock-induced seizures at 30 mg/kg, ip after 0.5 hrs; type: functional, organism-based; set-up: dose 30 mg/kg
# Summary of the method: (§4)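 Test compounds suspended in 0.5% methylcellulose and given ip to adult male CF no. 1 albino mice (18-25 g) at 0.01 mL/g body weight before maximal electroshock challenge.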
# [16] = tested on: Mus musculus; assay: Anticonvulsant activity in CF1 albino mouse assessed as inhibition of maximal electroshock-induced seizures at 300 mg/kg, ip after 0.5 hrs; type: functional, organism-based; set-up: dose 300 mg/kg; summary of the method: as §4
# [17] = tested on: Mus musculus; assay: Anticonvulsant activity in CF1 albino mouse assessed as inhibition of maximal electroshock-induced seizures at 30 mg/kg, ip after 4 hrs; type: functional, organism-based; set-up: dose 30 mg/kg; summary of the method: as §4
# [18] = tested on: Mus musculus; assay: Anticonvulsant activity in CF1 albino mouse assessed as inhibition of maximal electroshock-induced seizures at 300 mg/kg, ip after 4 hrs; type: functional, organism-based; set-up: dose 300 mg/kg; summary of the method: as §4
# [19] = tested on: Mus musculus; assay: Anticonvulsant activity in CF1 albino mouse assessed as inhibition of subcutaneous pentylenetetrazole-induced seizures at 300 mg/kg, ip after 4 hrs; type: functional, organism-based; set-up: dose 300 mg/kg; summary of the method: as §1
# [20] = tested on: Mus musculus; assay: Neurotoxicity in CF1 albino mouse assessed as motor impairment at 30 mg/kg, ip after 0.5 hrs; type: toxicity, organism-based; set-up: dose 30 mg/kg, route intraperitoneal; settings: in vivo
# [21] = tested on: Mus musculus; assay: Neurotoxicity in CF1 albino mouse assessed as motor impairment at 100 mg/kg, ip after 0.5 hrs; type: toxicity, organism-based; set-up: dose 100 mg/kg, route intraperitoneal; settings: in vivo
# [22] = tested on: Mus musculus; assay: Neurotoxicity in CF1 albino mouse assessed as motor impairment at 300 mg/kg, ip after 0.5 hrs; type: toxicity, organism-based; set-up: dose 300 mg/kg, route intraperitoneal; settings: in vivo
# [23] = tested on: Mus musculus; assay: Neurotoxicity in CF1 albino mouse assessed as motor impairment at 30 mg/kg, ip after 4 hrs; type: toxicity, organism-based; set-up: dose 30 mg/kg, route intraperitoneal; settings: in vivo
# [24] = tested on: Mus musculus; assay: Neurotoxicity in CF1 albino mouse assessed as motor impairment at 100 mg/kg, ip after 4 hrs; type: toxicity, organism-based; set-up: dose 100 mg/kg, route intraperitoneal; settings: in vivo
# [25] = tested on: Mus musculus; assay: Neurotoxicity in CF1 albino mouse assessed as motor impairment at 300 mg/kg, ip after 4 hrs; type: toxicity, organism-based; set-up: dose 300 mg/kg, route intraperitoneal; settings: in vivo
# [26] = organism: Rattus norvegicus; assay: Protective index, ratio of TD50 for rat to ED50 for maximal electroshock-induced rat seizure model
# [27] = tested on: Rattus norvegicus; assay: Neurotoxicity in Sprague-Dawley rat assessed as motor impairment at 30 mg/kg, po after 0.25 to 4 hrs; settings: in vivo
# [28] = tested on: Rattus norvegicus; assay: Anticonvulsant activity in po dosed rat assessed as inhibition of maximal electroshock-induced seizures
# [29] = tested on: Rattus norvegicus; assay: Anticonvulsant activity in Sprague-Dawley rat assessed as inhibition of maximal electroshock-induced seizures at 30 mg/kg, po after 15 mins
# [30] = tested on: Mus musculus; assay: Teratogenic effect in SWV mouse assessed as resorptions at 511 mg/kg, ip administered on morning of day 8 of gestation; type: toxicity, organism-based; set-up: dose 511 mg/kg, route intraperitoneal; settings: in vivo; summary of the method: as §2
# [31] = tested on: Mus musculus; assay: Teratogenic effect in SWV mouse assessed as resorptions at 310 mg/kg, ip administered on morning of day 8 of gestation; type: toxicity, organism-based; set-up: dose 310 mg/kg, route intraperitoneal; settings: in vivo; summary of the method: as §2
# [32] = tested on: Mus musculus; assay: Teratogenic effect in SWV mouse assessed as resorptions at 156 mg/kg, ip administered on morning of day 8 of gestation; type: toxicity, organism-based; set-up: dose 156 mg/kg, route intraperitoneal; settings: in vivo; summary of the method: as §2
# [33] = tested on: Mus musculus; assay: Teratogenic effect in SWV mouse assessed as fetuses with neural tube deffects at 511 mg/kg, ip administered on morning of day 8 of gestation; type: toxicity, organism-based; set-up: dose 511 mg/kg, route intraperitoneal; settings: in vivo; summary of the method: as §3
# [34] = tested on: Mus musculus; assay: Teratogenic effect in SWV mouse assessed as fetuses with neural tube deffects at 310 mg/kg, ip administered on morning of day 8 of gestation; type: toxicity, organism-based; set-up: dose 310 mg/kg, route intraperitoneal; settings: in vivo; summary of the method: as §3
# [35] = tested on: Mus musculus; assay: Teratogenic effect in SWV mouse assessed as live fetuses at 511 mg/kg, ip administered on morning of day 8 of gestation; type: toxicity, organism-based; set-up: dose 511 mg/kg, route intraperitoneal; settings: in vivo; summary of the method: as §2
# [36] = tested on: Mus musculus; assay: Teratogenic effect in SWV mouse assessed as live fetuses at 310 mg/kg, ip administered on morning of day 8 of gestation; type: toxicity, organism-based; set-up: dose 310 mg/kg, route intraperitoneal; settings: in vivo; summary of the method: as §3
# [37] = tested on: Mus musculus; assay: Teratogenic effect in SWV mouse assessed as live fetuses at 156 mg/kg, ip administered on morning of day 8 of gestation; type: toxicity, organism-based; set-up: dose 156 mg/kg, route intraperitoneal; settings: in vivo; summary of the method: as §3
# [38] = tested on: Mus musculus; assay: Anticonvulsant activity in CF1 albino mouse assessed as inhibition of maximal electroshock-induced seizures at 100 mg/kg, ip after 0.5 hrs; type: functional, organism-based; set-up: dose 100 mg/kg; summary of the method: as §4
# [39] = tested on: Rattus norvegicus; assay: Anticonvulsant activity in Sprague-Dawley rat assessed as inhibition of maximal electroshock-induced seizures at 30 mg/kg, po after 2 hrs
# [40] = tested on: Rattus norvegicus; assay: Anticonvulsant activity in Sprague-Dawley rat assessed as inhibition of maximal electroshock-induced seizures at 30 mg/kg, po after 4 hrs
Compound,Activity [1],Activity [2],Activity [3],Activity [4],Activity [5],Activity [15],Activity [16],Activity [17],Activity [18],Activity [19],Activity [20],Activity [21],Activity [22],Activity [23],Activity [24],Activity [25],Ratio TD50/ED50 [26],Activity [27],ED50 [28] [mg/kg],further results
CCCC(C(=O)Nc1ccc(S(N)(=O)=O)cc1)C(C)CC (centres undefined),inactive,inactive,inactive,inactive,inactive,inactive,Active,inactive,Active,inactive,Non-toxic,Non-toxic,Non-toxic,Non-toxic,Non-toxic,Non-toxic,>13.9,Non-toxic,35.8,Activity [6]: 50%; Activity [7]: 33.3%; Activity [8]: 12%; Activity [9]: 7.1%; Activity [10]: 5%; Activity [11]: 7.8%; Activity [12]: 50%; Activity [13]: 66.7%; Activity [14]: 88%; Activity [29]: inactive
CCC(CC)C(=O)NCc1ccc(S(N)(=O)=O)cc1,inactive,inactive,inactive,inactive,inactive,inactive,Active,inactive,Active,inactive,Non-toxic,Non-toxic,Non-toxic,Non-toxic,Non-toxic,Non-toxic,>20.2,Non-toxic,24.7,Activity [30]: 6.4%; Activity [31]: 6.5%; Activity [32]: 5.6%; Activity [33]: 3.1%; Activity [34]: 3.4%; Activity [35]: 93.6%; Activity [36]: 93.5%; Activity [37]: 94.4%; Activity [38]: Active; Activity [39]: inactive; Activity [40]: inactive
